# Measurements reported in ChEMBL document CHEMBL2157935, “Synthesis and properties of cationic 2'-O-[N-(4-aminobutyl)carbamoyl] modified oligonucleotides” (Bioorg Med Chem Lett, 2012).
# Columns and labels:
# [1] = Chemical stability in presence of snake venom phosphodiesterase at 50 uM and pH 8.4; assay type: physicochemical; conditions: buffer
# Summary of the method: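 Oligonucleotides (50 μM) incubated at 37 °C in 50 mM Tris-HCl (pH 8.5) with 72 mM NaCl, 14 mM MgCl2 and 2.5 × 10^-4 U/ml snake venom phosphodiesterase; hydrolysis followed over time.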
# Nucleic Acid [2] = test: Binding affinity to RNA 3'-CAUGGAAAGGCC-5' assessed as change in melting temperature; assay type: nucleic-acid assay
# Nucleic Acid [3] = test: Binding affinity to RNA 3'-CAUGGAAAGGCC-5' assessed as melting temperature; assay type: nucleic-acid assay
# Nucleic Acid [4] = test: Binding affinity to RNA 3'-CAUGGCAAGGCC-5' assessed as melting temperature; assay type: nucleic-acid assay
# Nucleic Acid [5] = test: Binding affinity to RNA 3'-CAUGGUAAGGCC-5' assessed as melting temperature; assay type: nucleic-acid assay
# Nucleic Acid [6] = test: Binding affinity to RNA 3'-CAUGGGAAGGCC-5' assessed as melting temperature; assay type: nucleic-acid assay
Structure (SMILES),ΔTm (Nucleic Acid [2]) [°C],Tm (Nucleic Acid [3]) [°C],Tm (Nucleic Acid [4]) [°C],Tm (Nucleic Acid [5]) [°C],Tm (Nucleic Acid [6]) [°C],Stability [1]
Cc1cn([C@H]2C[C@H](O)[C@@H](COP(=O)(O)O[C@H]3[C@@H](OC(=O)NCCCCN)[C@H](n4ccc(=O)[nH]c4=O)O[C@@H]3COP(=O)(O)O[C@H]3[C@@H](OC(=O)NCCCCN)[C@H](n4ccc(=O)[nH]c4=O)O[C@@H]3CO)O2)c(=O)[nH]c1=O,–,–,–,–,–,Stable
CO[C@@H]1[C@H](OP(=O)(O)OC[C@H]2O[C@@H](n3ccc(=O)[nH]c3=O)[C@H](OC(N)=O)[C@@H]2OP(=O)(O)OC[C@H]2O[C@@H](n3ccc(=O)[nH]c3=O)[C@H](OC)[C@@H]2OP(=O)(O)OC[C@H]2O[C@@H](n3ccc(=O)[nH]c3=O)[C@H](OC(N)=O)[C@@H]2OP(=O)(O)OC[C@H]2O[C@@H](n3ccc(N)nc3=O)[C@H](OC)[C@@H]2OP(=O)(O)OC[C@H]2O[C@@H](n3ccc(N)nc3=O)[C@H](OC)[C@@H]2OP(=O)(O)OC[C@H]2O[C@@H](n3cnc4c(=O)[nH]c(N)nc43)[C@H](OC)[C@@H]2OP(=O)(O)OC[C@H]2O[C@@H](n3cnc4c(=O)[nH]c(N)nc43)[C@H](OC)[C@@H]2O)[C@@H](COP(=O)(O)O[C@H]2[C@@H](OC)[C@H](n3ccc(N)nc3=O)O[C@@H]2COP(=O)(O)O[C@H]2[C@@H](OC)[C@H](n3cnc4c(N)ncnc43)O[C@@H]2COP(=O)(O)O[C@H]2[C@@H](OC)[C@H](n3ccc(=O)[nH]c3=O)O[C@@H]2COP(=O)(O)O[C@H]2[C@@H](OC)[C@H](n3cnc4c(=O)[nH]c(N)nc43)O[C@@H]2CO)O[C@H]1n1ccc(N)nc1=O,–,43,–,–,–,–
CO[C@@H]1[C@H](OP(=O)(O)OC[C@H]2O[C@@H](n3ccc(=O)[nH]c3=O)[C@H](OC)[C@@H]2OP(=O)(O)OC[C@H]2O[C@@H](n3ccc(=O)[nH]c3=O)[C@H](OC)[C@@H]2OP(=O)(O)OC[C@H]2O[C@@H](n3ccc(=O)[nH]c3=O)[C@H](OC)[C@@H]2OP(=O)(O)OC[C@H]2O[C@@H](n3ccc(N)nc3=O)[C@H](OC)[C@@H]2OP(=O)(O)OC[C@H]2O[C@@H](n3ccc(N)nc3=O)[C@H](OC)[C@@H]2OP(=O)(O)OC[C@H]2O[C@@H](n3cnc4c(=O)[nH]c(N)nc43)[C@H](OC)[C@@H]2OP(=O)(O)OC[C@H]2O[C@@H](n3cnc4c(=O)[nH]c(N)nc43)[C@H](OC)[C@@H]2O)[C@@H](COP(=O)(O)O[C@H]2[C@@H](OC)[C@H](n3ccc(N)nc3=O)O[C@@H]2COP(=O)(O)O[C@H]2[C@@H](OC)[C@H](n3cnc4c(N)ncnc43)O[C@@H]2COP(=O)(O)O[C@H]2[C@@H](OC)[C@H](n3ccc(=O)[nH]c3=O)O[C@@H]2COP(=O)(O)O[C@H]2[C@@H](OC)[C@H](n3cnc4c(=O)[nH]c(N)nc43)O[C@@H]2CO)O[C@H]1n1ccc(N)nc1=O,–,–,57,58,63,–

# More lines, main results first:
ΔTm (Nucleic Acid [2]) [°C],Tm (Nucleic Acid [3]) [°C],Tm (Nucleic Acid [4]) [°C],Tm (Nucleic Acid [5]) [°C],Tm (Nucleic Acid [6]) [°C],Structure (SMILES),Stability [1]
14,61,–,–,–,CO[C@@H]1[C@H](OP(=O)(O)OC[C@H]2O[C@@H](n3ccc(=O)[nH]c3=O)[C@H](OC)[C@@H]2OP(=O)(O)OC[C@H]2O[C@@H](n3ccc(=O)[nH]c3=O)[C@H](OC)[C@@H]2OP(=O)(O)OC[C@H]2O[C@@H](n3ccc(=O)[nH]c3=O)[C@H](OC(=O)NCCCCN)[C@@H]2OP(=O)(O)OC[C@H]2O[C@@H](n3ccc(N)nc3=O)[C@H](OC)[C@@H]2OP(=O)(O)OC[C@H]2O[C@@H](n3ccc(N)nc3=O)[C@H](OC)[C@@H]2OP(=O)(O)OC[C@H]2O[C@@H](n3cnc4c(=O)[nH]c(N)nc43)[C@H](OC)[C@@H]2OP(=O)(O)OC[C@H]2O[C@@H](n3cnc4c(=O)[nH]c(N)nc43)[C@H](OC)[C@@H]2O)[C@@H](COP(=O)(O)O[C@H]2[C@@H](OC)[C@H](n3ccc(N)nc3=O)O[C@@H]2COP(=O)(O)O[C@H]2[C@@H](OC)[C@H](n3cnc4c(N)ncnc43)O[C@@H]2COP(=O)(O)O[C@H]2[C@@H](OC(=O)NCCCCN)[C@H](n3ccc(=O)[nH]c3=O)O[C@@H]2COP(=O)(O)O[C@H]2[C@@H](OC)[C@H](n3cnc4c(=O)[nH]c(N)nc43)O[C@@H]2CO)O[C@H]1n1ccc(N)nc1=O,–
4,69,57,59,68,CO[C@@H]1[C@H](OP(=O)(O)OC[C@H]2O[C@@H](n3ccc(=O)[nH]c3=O)[C@H](OC(=O)NCCCCN)[C@@H]2OP(=O)(O)OC[C@H]2O[C@@H](n3ccc(=O)[nH]c3=O)[C@H](OC)[C@@H]2OP(=O)(O)OC[C@H]2O[C@@H](n3ccc(=O)[nH]c3=O)[C@H](OC)[C@@H]2OP(=O)(O)OC[C@H]2O[C@@H](n3ccc(N)nc3=O)[C@H](OC)[C@@H]2OP(=O)(O)OC[C@H]2O[C@@H](n3ccc(N)nc3=O)[C@H](OC)[C@@H]2OP(=O)(O)OC[C@H]2O[C@@H](n3cnc4c(=O)[nH]c(N)nc43)[C@H](OC)[C@@H]2OP(=O)(O)OC[C@H]2O[C@@H](n3cnc4c(=O)[nH]c(N)nc43)[C@H](OC)[C@@H]2O)[C@@H](COP(=O)(O)O[C@H]2[C@@H](OC)[C@H](n3ccc(N)nc3=O)O[C@@H]2COP(=O)(O)O[C@H]2[C@@H](OC)[C@H](n3cnc4c(N)ncnc43)O[C@@H]2COP(=O)(O)O[C@H]2[C@@H](OC)[C@H](n3ccc(=O)[nH]c3=O)O[C@@H]2COP(=O)(O)O[C@H]2[C@@H](OC)[C@H](n3cnc4c(=O)[nH]c(N)nc43)O[C@@H]2CO)O[C@H]1n1ccc(N)nc1=O,–
18,61,–,–,–,CO[C@@H]1[C@H](OP(=O)(O)OC[C@H]2O[C@@H](n3ccc(=O)[nH]c3=O)[C@H](OC(=O)NCCCCN)[C@@H]2OP(=O)(O)OC[C@H]2O[C@@H](n3ccc(=O)[nH]c3=O)[C@H](OC)[C@@H]2OP(=O)(O)OC[C@H]2O[C@@H](n3ccc(=O)[nH]c3=O)[C@H](OC(=O)NCCCCN)[C@@H]2OP(=O)(O)OC[C@H]2O[C@@H](n3ccc(N)nc3=O)[C@H](OC)[C@@H]2OP(=O)(O)OC[C@H]2O[C@@H](n3ccc(N)nc3=O)[C@H](OC)[C@@H]2OP(=O)(O)OC[C@H]2O[C@@H](n3cnc4c(=O)[nH]c(N)nc43)[C@H](OC)[C@@H]2OP(=O)(O)OC[C@H]2O[C@@H](n3cnc4c(=O)[nH]c(N)nc43)[C@H](OC)[C@@H]2O)[C@@H](COP(=O)(O)O[C@H]2[C@@H](OC)[C@H](n3ccc(N)nc3=O)O[C@@H]2COP(=O)(O)O[C@H]2[C@@H](OC)[C@H](n3cnc4c(N)ncnc43)O[C@@H]2COP(=O)(O)O[C@H]2[C@@H](OC)[C@H](n3ccc(=O)[nH]c3=O)O[C@@H]2COP(=O)(O)O[C@H]2[C@@H](OC)[C@H](n3cnc4c(=O)[nH]c(N)nc43)O[C@@H]2CO)O[C@H]1n1ccc(N)nc1=O,–
–,47,–,–,–,CO[C@@H]1[C@H](OP(=O)(O)OC[C@H]2O[C@@H](n3ccc(=O)[nH]c3=O)[C@H](OC)[C@@H]2OP(=O)(O)OC[C@H]2O[C@@H](n3ccc(=O)[nH]c3=O)[C@H](OC)[C@@H]2OP(=O)(O)OC[C@H]2O[C@@H](n3ccc(=O)[nH]c3=O)[C@H](OC(N)=O)[C@@H]2OP(=O)(O)OC[C@H]2O[C@@H](n3ccc(N)nc3=O)[C@H](OC)[C@@H]2OP(=O)(O)OC[C@H]2O[C@@H](n3ccc(N)nc3=O)[C@H](OC)[C@@H]2OP(=O)(O)OC[C@H]2O[C@@H](n3cnc4c(=O)[nH]c(N)nc43)[C@H](OC)[C@@H]2OP(=O)(O)OC[C@H]2O[C@@H](n3cnc4c(=O)[nH]c(N)nc43)[C@H](OC)[C@@H]2O)[C@@H](COP(=O)(O)O[C@H]2[C@@H](OC)[C@H](n3ccc(N)nc3=O)O[C@@H]2COP(=O)(O)O[C@H]2[C@@H](OC)[C@H](n3cnc4c(N)ncnc43)O[C@@H]2COP(=O)(O)O[C@H]2[C@@H](OC(N)=O)[C@H](n3ccc(=O)[nH]c3=O)O[C@@H]2COP(=O)(O)O[C@H]2[C@@H](OC)[C@H](n3cnc4c(=O)[nH]c(N)nc43)O[C@@H]2CO)O[C@H]1n1ccc(N)nc1=O,–
